Measured values taken from ChEMBL document CHEMBL5030525, “Design, synthesis and antitumor activity evaluation of trifluoromethyl-substituted pyrimidine derivatives” (Bioorg Med Chem Lett, 2021).

Legend:
MCF7 = test: Antiproliferative activity against human MCF7 cells assessed as inhibition of cell growth measured after 72 hrs by MTT assay; assay type: functional, cell-based; details: MCF7, 72 h
Summary of the method: (§1)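 Cells in log phase were seeded at 3000–5000 per well and cultured 24 h at 37 °C, then exposed to a range of compound concentrations in fresh medium for 72 h. MTT was added and incubated 4 h at 37 °C, formazan was dissolved in DMSO, and absorbance was read at 490 nm. IC50 was taken from survival rate, as mean ± SD of three independent experiments. Stocks were 10 mM in DMSO.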

MGC-803 = test: Antiproliferative activity against human MGC-803 cells assessed as inhibition of cell growth measured after 72 hrs by MTT assay; assay type: functional, cell-based; details: MGC-803, 72 h; summary of the method: as §1
NCI-H1975 = test: Antiproliferative activity against human NCI-H1975 cells assessed as inhibition of cell growth measured after 72 hrs by MTT assay; assay type: functional, cell-based; details: NCI-H1975, 72 h; summary of the method: as §1
PC-3 = test: Antiproliferative activity against human PC-3 cells assessed as inhibition of cell growth measured after 72 hrs by MTT assay; assay type: functional, cell-based; details: PC-3, 72 h; summary of the method: as §1
GES1 = test: Cytotoxicity against human GES1 cells assessed as reduction in cell viability measured after 72 hrs by MTT assay; assay type: cell-based; details: GES1, 72 h; summary of the method: as §1
[1] = Selectivity index, ratio of IC50 for cytotoxicity against human GES1 cells to IC50 for antiproliferative activity against human NCI-H1975 cells; assay type: toxicity, cell-based; details: GES1 cells versus NCI-H1975 cells, read-out: Ratio IC50
Summary of the method: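 Ratio of GES-1 IC50 to H1975 IC50. Both came from the 72 h MTT assay, with IC50 as the mean ± SD of three separate experiments.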

SMILES	IC50 (MCF7)	IC50 (MGC-803)	IC50 (NCI-H1975)	IC50 (PC-3)	IC50 (GES1)	selectivity ratio [1]
C=CC(=O)Nc1cccc(Nc2cc(C(F)(F)F)nc(SCc3ccccc3F)n2)c1	31.1 µM	13.4 µM	15.4 µM	8.67 µM	–	–
CCN1CCN(c2cc(C(F)(F)F)nc(SCc3ccc(C(F)(F)F)cc3)n2)CC1	22 µM	25.6 µM	15 µM	27.2 µM	–	–
FC(F)(F)c1ccc(CSc2nc(N3CCNCC3)cc(C(F)(F)F)n2)cc1	10.7 µM	5.87 µM	6.21 µM	15.9 µM	–	–
C=CC(=O)Nc1cccc(Nc2cc(C(F)(F)F)nc(SCc3ccc(C(F)(F)F)cc3)n2)c1	7.08 µM	9.8 µM	4.77 µM	5.65 µM	31.5 µM	6.6
C=CC(=O)Nc1cccc(Nc2cc(C(F)(F)F)nc(SCc3ccccc3Cl)n2)c1	11.8 µM	28.4 µM	13.1 µM	13.6 µM	–	–
C=CC(=O)Nc1cccc(Nc2cc(C(F)(F)F)nc(SCc3ccccc3OC)n2)c1	22 µM	32.7 µM	6.5 µM	9.96 µM	–	–
Cc1nnc(Sc2cc(C(F)(F)F)nc(SCc3ccc(C(F)(F)F)cc3)n2)s1	> 50 µM	11.4 µM	3.06 µM	> 50 µM	–	–
Cc1ccc(Nc2cc(C(F)(F)F)nc(SCc3ccc(C(F)(F)F)cc3)n2)cc1	> 50 µM	32.3 µM	20.6 µM	16.5 µM	–	–
FC(F)(F)c1ccc(CSc2nc(N3CCOCC3)cc(C(F)(F)F)n2)cc1	> 50 µM	> 50 µM	> 50 µM	40.8 µM	–	–
C=CC(=O)Nc1cccc(Nc2cc(C(F)(F)F)nc(SCc3ccc(Br)cc3)n2)c1	11.7 µM	29.4 µM	6.44 µM	6.32 µM	–	–
C=CC(=O)Nc1cccc(Nc2cc(C(F)(F)F)nc(SCc3cccc(F)c3)n2)c1	23 µM	7.14 µM	13.7 µM	8.57 µM	–	–
C=CC(=O)Nc1cccc(Nc2cc(C(F)(F)F)nc(SCc3cccc(Br)c3)n2)c1	14.3 µM	22.8 µM	7.44 µM	7.44 µM	–	–
Cc1csc(Sc2cc(C(F)(F)F)nc(SCc3ccc(C(F)(F)F)cc3)n2)n1	14.5 µM	21.3 µM	5.84 µM	12 µM	–	–
FC(F)(F)c1ccc(CSc2nc(Sc3ncccn3)cc(C(F)(F)F)n2)cc1	> 50 µM	28.6 µM	14 µM	> 50 µM	–	–
FC(F)(F)c1ccc(CSc2nc(SC3=NCCS3)cc(C(F)(F)F)n2)cc1	44.9 µM	24.5 µM	24.2 µM	40.6 µM	–	–
C=CC(=O)Nc1cccc(Nc2cc(C(F)(F)F)nc(SCC3CCCO3)n2)c1 (stereo unspecified)	18.3 µM	37.2 µM	17.6 µM	12.9 µM	–	–
FC(F)(F)c1ccc(CSc2nc(N3CCSCC3)cc(C(F)(F)F)n2)cc1	> 50 µM	44 µM	> 50 µM	46.8 µM	–	–
C=CC(=O)Nc1cccc(Nc2cc(C(F)(F)F)nc(SCc3c(Cl)cccc3Cl)n2)c1	9.66 µM	34.7 µM	9.03 µM	14.6 µM	–	–
FC(F)(F)c1ccc(CSc2nc(Sc3nnnn3-c3ccccc3)cc(C(F)(F)F)n2)cc1	39.5 µM	12.4 µM	24.3 µM	45.3 µM	–	–
C=CC(=O)Nc1cccc(Nc2cc(C(F)(F)F)nc(SCc3ccccc3)n2)c1	19.1 µM	22.3 µM	21.9 µM	14.2 µM	–	–
Fc1ccc(Nc2cc(C(F)(F)F)nc(SCc3ccc(C(F)(F)F)cc3)n2)cc1	> 50 µM	19.2 µM	17.4 µM	14.1 µM	–	–
CC(C)(C)OC(=O)N1CCN(c2cc(C(F)(F)F)nc(SCc3ccc(C(F)(F)F)cc3)n2)CC1	> 50 µM	22.2 µM	> 50 µM	40.6 µM	–	–
FC(F)(F)c1ccc(CSc2nc(Sc3ncc(-c4ccncc4)s3)cc(C(F)(F)F)n2)cc1	10.1 µM	5.77 µM	16.7 µM	7.35 µM	–	–
C=CC(=O)Nc1cccc(Nc2cc(C(F)(F)F)nc(SCC3CC3)n2)c1	14.2 µM	38.7 µM	19.2 µM	12.6 µM	–	–
C=CC(=O)Nc1cccc(Nc2cc(C(F)(F)F)nc(SCc3ccc(OC)cc3)n2)c1	7.59 µM	15.1 µM	10.2 µM	15.8 µM	–	–
C=CC(=O)Nc1cccc(Nc2cc(C(F)(F)F)nc(SCc3ccc(Cl)cc3)n2)c1	15.8 µM	29.3 µM	11.7 µM	9.99 µM	–	–

SMILES	IC50 (MCF7)	IC50 (MGC-803)	IC50 (NCI-H1975)	IC50 (PC-3)	IC50 (GES1)	selectivity ratio [1]
FC(F)(F)c1ccc(CSc2nc(Nc3nnn[nH]3)cc(C(F)(F)F)n2)cc1	> 50 µM	> 50 µM	> 50 µM	> 50 µM	–	–
C=CC(=O)Nc1cccc(Nc2cc(C(F)(F)F)nc(SCc3ccccc3Br)n2)c1	20.2 µM	30.9 µM	9.62 µM	8.17 µM	–	–
COc1ccc(Nc2cc(C(F)(F)F)nc(SCc3ccc(C(F)(F)F)cc3)n2)cn1	36.9 µM	12.2 µM	6.32 µM	23.8 µM	–	–
FC(F)(F)c1ccc(CSc2nc(Sc3ccccn3)cc(C(F)(F)F)n2)cc1	43.2 µM	> 50 µM	23.9 µM	25.2 µM	–	–
C=CC(=O)Nc1cccc(Nc2cc(C(F)(F)F)nc(SCc3cccc(Cl)c3)n2)c1	10.1 µM	35.2 µM	14.8 µM	10.5 µM	–	–
CN1CCN(c2cc(C(F)(F)F)nc(SCc3ccc(C(F)(F)F)cc3)n2)CC1	30.2 µM	15.8 µM	23.9 µM	34.7 µM	–	–
Nc1cccc(Nc2cc(C(F)(F)F)nc(SCc3ccc(C(F)(F)F)cc3)n2)c1	13.5 µM	8.97 µM	23.6 µM	23.2 µM	–	–
C=CC(=O)Nc1cccc(Nc2cc(C(F)(F)F)nc(SCc3cccc(OC)c3)n2)c1	8.91 µM	32.4 µM	9.45 µM	11.5 µM	–	–
C=CC(=O)Nc1cccc(Nc2cc(C(F)(F)F)nc(SCc3ccccc3C(F)(F)F)n2)c1	17.2 µM	26.6 µM	6.55 µM	7.96 µM	–	–
FC(F)(F)c1ccc(CSc2nc(N3CCN(c4ccccc4)CC3)cc(C(F)(F)F)n2)cc1	> 50 µM	35.2 µM	> 50 µM	42.7 µM	–	–
COc1ccc(Nc2cc(C(F)(F)F)nc(SCc3ccc(C(F)(F)F)cc3)n2)cc1	22.2 µM	8.7 µM	13.8 µM	35.3 µM	–	–
C=CC(=O)Nc1cccc(Nc2cc(C(F)(F)F)nc(SCC3CCOCC3)n2)c1	17.7 µM	28.3 µM	16.3 µM	8.96 µM	–	–
C=CC(=O)Nc1cccc(Nc2cc(C(F)(F)F)nc(SCc3cccc(C(F)(F)F)c3)n2)c1	12.4 µM	18.7 µM	5.07 µM	5.92 µM	–	–
FC(F)(F)c1ccc(CSc2nc(N3CCN(c4ncccn4)CC3)cc(C(F)(F)F)n2)cc1	> 50 µM	35.2 µM	18.3 µM	> 50 µM	–	–
C=CC(=O)Nc1cccc(Nc2cc(C(F)(F)F)nc(SCc3ccc(Cl)cc3Cl)n2)c1	6.25 µM	18.6 µM	15.3 µM	6.66 µM	–	–
COc1cc(Nc2cc(C(F)(F)F)nc(SCc3ccc(C(F)(F)F)cc3)n2)cc(OC)c1OC	10.9 µM	15.5 µM	9.92 µM	19.5 µM	–	–
C=CC(=O)Nc1cccc(Nc2cc(C(F)(F)F)nc(SCc3ccc(C)cc3)n2)c1	25.7 µM	18.5 µM	15 µM	17.8 µM	–	–
C=CC(=O)Nc1cccc(Nc2cc(C(F)(F)F)nc(SCc3ccccc3C)n2)c1	33.6 µM	18.2 µM	14.6 µM	15.1 µM	–	–
FC(F)(F)c1ccc(CSc2nc(Nc3ccc(Cl)cc3Cl)cc(C(F)(F)F)n2)cc1	> 50 µM	35.5 µM	33.5 µM	29.6 µM	–	–
FC(F)(F)c1ccc(CSc2nc(N3CCN(c4ccccn4)CC3)cc(C(F)(F)F)n2)cc1	> 50 µM	23.5 µM	17.4 µM	> 50 µM	–	–
C=CC(=O)Nc1cccc(Nc2cc(C(F)(F)F)nc(SCc3cnc(Cl)s3)n2)c1	10.7 µM	38.3 µM	10.9 µM	11.5 µM	–	–
C=CC(=O)Nc1cccc(Nc2cc(C(F)(F)F)nc(SCC3CCCCC3)n2)c1	11.2 µM	34.1 µM	18 µM	12.5 µM	–	–
Fc1ccc(Nc2cc(C(F)(F)F)nc(SCc3ccc(C(F)(F)F)cc3)n2)cc1Cl	> 50 µM	41.4 µM	22.1 µM	35 µM	–	–
C=CC(=O)Nc1cccc(Nc2cc(C(F)(F)F)nc(SCc3cccc(C)c3)n2)c1	26.7 µM	12.6 µM	13.2 µM	9.05 µM	–	–
C=CC(=O)Nc1cccc(Nc2cc(C(F)(F)F)nc(SCc3ccc(F)cc3)n2)c1	14.9 µM	9.25 µM	10.1 µM	9.22 µM	–	–
